From ChEMBL document CHEMBL1926680, “The de-guanidinylated derivative of peramivir remains a potent inhibitor of influenza neuraminidase” (Bioorg Med Chem Lett, 2011)
Active and inactive are the calls of the source. The calls are words filed in the database; no cut-off is given here.

Columns and labels:
[1] = target: Neuraminidase (Influenza A virus, UniProt B4URF0); experiment: Inhibition of influenza A virus neuraminidase
[2] = system: Influenza A virus; experiment: Antiviral activity against NP40-inactivated Influenza A virus (A/Brisbane/59/2007(H1N1)) preincubated with virus for 10 mins by viral hemagglutinination titter assay; assay type: functional, organism-based
In short: (§1)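 Inhibitor dilutions were incubated for 10 min at room temperature with 0.2% NP40-inactivated virus, diluted to match the activity of 1000 ng/mL recombinant enzyme stock. The 4-methylumbelliferyl sialic acid substrate was then added in Tris/CaCl2/NaCl buffer, pH 7.5. Neuraminidase activity was read fluorimetrically (ex 365, em 445 nm), and IC50 was taken from the dose–response curve.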

[3] = target: Neuraminidase (Influenza A virus (strain A/Brevig Mission/1/1918 H1N1) (Influenza Avirus (strain A/South Carolina/1/1918 H1N1)), UniProt Q9IGQ6); experiment: Inhibition of Influenza A virus (A/Brevig Mission/1/1918(H1N1)) recombinant soluble neuraminidase using 2'-4(methylumbelliferyl)-alpha-D-N-acetylneuraminic acid substrate by fluorimetric assay
Neuraminidase (Influenza A virus (strain A/Brevig Mission/1/1918 H1N1) (Influenza Avirus (strain A/South Carolina/1/1918 H1N1)), UniProt Q9IGQ6), sequence (Q9IGQ6 whole entry): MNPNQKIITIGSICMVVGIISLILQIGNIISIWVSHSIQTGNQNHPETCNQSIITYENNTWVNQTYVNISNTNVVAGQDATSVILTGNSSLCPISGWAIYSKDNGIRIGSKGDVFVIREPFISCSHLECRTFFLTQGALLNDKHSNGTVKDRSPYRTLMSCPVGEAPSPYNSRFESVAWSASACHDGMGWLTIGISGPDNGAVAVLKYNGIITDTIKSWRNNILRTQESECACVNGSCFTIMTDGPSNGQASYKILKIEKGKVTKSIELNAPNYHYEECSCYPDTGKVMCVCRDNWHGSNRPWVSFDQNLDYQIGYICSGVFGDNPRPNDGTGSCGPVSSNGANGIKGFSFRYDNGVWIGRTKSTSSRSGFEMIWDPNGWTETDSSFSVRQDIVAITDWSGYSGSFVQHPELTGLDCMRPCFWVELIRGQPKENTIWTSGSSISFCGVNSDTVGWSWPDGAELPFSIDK
In short: (§2)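 Recombinant soluble neuraminidase (400 ng/mL final) in 50 mM Tris, 5 mM CaCl2, 200 mM NaCl, pH 7.5, was mixed with a range of inhibitor concentrations and 2'-4-methylumbelliferyl substrate (200 µM final, 1.5% total DMSO). Fluorescence (ex 365 nm, em 445 nm) was followed over 5 min, and IC50 was taken from the full dose–response curve.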

[4] = target: Neuraminidase (Influenza A virus (strain A/Brevig Mission/1/1918 H1N1) (Influenza Avirus (strain A/South Carolina/1/1918 H1N1))) (UniProt Q9IGQ6); experiment: Inhibition of Influenza A virus (A/Brevig Mission/1/1918(H1N1)) recombinant neuraminidase by dose responsive study; in short: as §2
Neuraminidase (Influenza A virus (strain A/Brevig Mission/1/1918 H1N1) (Influenza Avirus (strain A/South Carolina/1/1918 H1N1))), sequence (Q9IGQ6 whole entry): as above

[5] = target: Neuraminidase (Influenza A virus) (UniProt B4URF0); experiment: Inhibition of NP40-inactivated Influenza A virus (A/Brisbane/59/2007(H1N1)) neuraminidase after 10 mins by dose responsive study; in short: as §1
Neuraminidase (Influenza A virus), sequence (B4URF0 as listed by the source): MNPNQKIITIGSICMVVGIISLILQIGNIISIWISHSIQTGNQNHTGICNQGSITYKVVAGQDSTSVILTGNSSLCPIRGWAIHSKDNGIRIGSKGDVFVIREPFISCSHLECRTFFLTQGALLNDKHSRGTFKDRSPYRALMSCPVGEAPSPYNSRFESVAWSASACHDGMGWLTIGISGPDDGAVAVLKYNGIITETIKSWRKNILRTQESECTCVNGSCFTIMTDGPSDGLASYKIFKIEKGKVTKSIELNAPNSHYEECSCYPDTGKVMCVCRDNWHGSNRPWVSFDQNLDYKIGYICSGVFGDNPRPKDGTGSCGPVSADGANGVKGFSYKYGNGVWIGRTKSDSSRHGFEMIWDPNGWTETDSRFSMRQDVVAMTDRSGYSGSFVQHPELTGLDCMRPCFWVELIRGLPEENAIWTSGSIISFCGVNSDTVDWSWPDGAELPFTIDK

[6] = target: Neuraminidase (Influenza A virus (strain A/Brevig Mission/1/1918 H1N1) (Influenza Avirus (strain A/South Carolina/1/1918 H1N1))) (UniProt Q9IGQ6); experiment: Competitive inhibition of Influenza A virus (A/Brevig Mission/1/1918(H1N1)) recombinant soluble neuraminidase at 0.7 to 3 nM using 2'-4(methylumbelliferyl)-alpha-D-N-acetylneuraminic acid substrate by fluorimetric based Lineweaver-Burk plot analysis
In short: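 Recombinant soluble neuraminidase (1000 ng/mL stock, 400 ng/mL in well) in 50 mM Tris pH 7.5, 200 mM NaCl, 5 mM CaCl2. The 4-methylumbelliferyl sialic acid substrate working solution was serially diluted in buffer with 4% DMSO. Reaction progress was read by fluorescence (ex 365, em 445 nm) over 10 min across several substrate and inhibitor concentrations. Substrate-only controls were run.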

[7] = target: Neuraminidase (Influenza A virus (strain A/Brevig Mission/1/1918 H1N1) (Influenza Avirus (strain A/South Carolina/1/1918 H1N1))) (UniProt Q9IGQ6); experiment: Competitive inhibition of Influenza A virus (A/Brevig Mission/1/1918(H1N1)) recombinant soluble neuraminidase at 0.7 to 3 nM using 2'-4(methylumbelliferyl)-alpha-D-N-acetylneuraminic acid substrate by fluorimetric based Michaelis-Menten equation analysis
In short: (§3)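 For kinetics, substrate working solution was serially diluted in assay buffer (50 mM Tris, 5 mM CaCl2, 200 mM NaCl, pH 7.5) containing 4% DMSO. Recombinant soluble neuraminidase reaction progress was followed fluorimetrically (ex 365, em 445 nm) for 10 min at several substrate and inhibitor concentrations to derive Ki.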

[8] = system: Influenza A virus; experiment: Antiviral activity against NP40-inactivated Influenza A virus (A/Brisbane/59/2007(H1N1)) preincubated with virus for 2 hrs by viral hemagglutinination titter assay; assay type: functional, organism-based
In short: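 The virus assay used 0.2% NP40-inactivated virus, diluted to match the activity of 1000 ng/mL recombinant enzyme stock, with inhibitor preincubation lengthened to 2 h at room temperature before the 4-methylumbelliferyl substrate was added. Reaction was in pH 7.5 Tris/CaCl2/NaCl buffer, with fluorescence read at ex 365/em 445 nm. IC50 came from dose–response.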

[9] = target: Neuraminidase (Influenza A virus (strain A/Brevig Mission/1/1918 H1N1) (Influenza Avirus (strain A/South Carolina/1/1918 H1N1))) (UniProt Q9IGQ6); experiment: Competitive inhibition of Influenza A virus (A/Brevig Mission/1/1918(H1N1)) recombinant soluble neuraminidase at 3.75 to 15 nM using 2'-4(methylumbelliferyl)-alpha-D-N-acetylneuraminic acid substrate by fluorimetric based Lineweaver-Burk plot analysis; in short: as §3
[10] = target: Neuraminidase (Influenza A virus (strain A/Brevig Mission/1/1918 H1N1) (Influenza Avirus (strain A/South Carolina/1/1918 H1N1))) (UniProt Q9IGQ6); experiment: Competitive inhibition of Influenza A virus (A/Brevig Mission/1/1918(H1N1)) recombinant soluble neuraminidase at 3.75 to 15 nM using 2'-4(methylumbelliferyl)-alpha-D-N-acetylneuraminic acid substrate by fluorimetric based Michaelis-Menten equation analysis; in short: as §3

Neuraminidase, sequence (B4URF0 whole entry): as the sequence (B4URF0 as listed by the source) above

CCOC(=O)C1=C[C@@H](OC(CC)CC)[C@H](NC(C)=O)[C@@H](NC(=N)N)C1
IC50 [1]: 0.0005 µM

CCOC(=O)C1=C[C@@H](OC(CC)CC)[C@H](NC(C)=O)[C@@H](N)C1 [OSELTAMIVIR]
IC50 [1]: 0.001 µM

CCC(CC)[C@H](NC(C)=O)[C@@H]1[C@H](O)[C@@H](C(=O)O)C[C@H]1NC(=N)N [PERAMIVIR ANHYDROUS]
IC50 [2]: 0.00086 µM | IC50 [3]: 0.0034 µM | Ki [3]: 0.00083 µM | inhibition [4]: Dose-dependent effect | inhibition [5]: Dose-dependent effect | inhibition [6]: Active | inhibition [7]: Active

N=C(N)N[C@H]1CC[C@@](O)(C(=O)O)C1
IC50 [3]: 4000 µM

N[C@H]1CC[C@@](O)(C(=O)O)C1
IC50 [3]: 37000 µM

CCC(CC)[C@H](NC(C)=O)[C@@H]1[C@H](O)[C@@H](C(=O)O)C[C@H]1N
IC50 [2]: 0.0073 µM | IC50 [8]: 0.0022 µM | IC50 [3]: 0.0177 µM | Ki [3]: 0.0075 µM | inhibition [4]: Dose-dependent effect | inhibition [5]: Dose-dependent effect | inhibition [9]: Active | inhibition [10]: Active
